High-throughput results from PubChem.
Shown is part of a subset that was picked to be rich in hits.
MDM2 E3 inh: blocks human Mdm2 ubiquitin ligase activity | Q00987 | cell-based MDM2 ubiquitination luciferase reporter, 2 h; 0 = plate control, 100 = twice control, blank-subtracted | signal enhancement, % at 5 µM | actives 0.11% (n = 210,000) | AID 1230;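 active = signal enhancement of 30% or more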;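 note: luminescence tracks abundance of the self-degrading MDM2-luciferase fusion protein; higher signal means inhibition of MDM2 E3 ligase activity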
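system = mammalian cells stably expressing self-ubiquitinating, self-degrading MDM2 E3–luciferase fusion | quantity = 2000 cells per well seeded | incubation = 4 h cell settling then 2 h compound exposure, 37 °C | signal = SteadyLite luminescence, 15 min reagent step | benchmarks = plate control and blank wells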
S1P4 antagonist: human S1P4 receptor antagonism. O95977. S1P4-expressing cells, antagonist mode, reporter read-out. inhibition, % at 4.98 µM. actives 0.26% (n = 220,000); in the data active = inhibition above about 29%;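 note: 0% = wells stimulated with agonist and 100% = vehicle wells without agonist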
Target sequence (O95977 whole entry, looked up): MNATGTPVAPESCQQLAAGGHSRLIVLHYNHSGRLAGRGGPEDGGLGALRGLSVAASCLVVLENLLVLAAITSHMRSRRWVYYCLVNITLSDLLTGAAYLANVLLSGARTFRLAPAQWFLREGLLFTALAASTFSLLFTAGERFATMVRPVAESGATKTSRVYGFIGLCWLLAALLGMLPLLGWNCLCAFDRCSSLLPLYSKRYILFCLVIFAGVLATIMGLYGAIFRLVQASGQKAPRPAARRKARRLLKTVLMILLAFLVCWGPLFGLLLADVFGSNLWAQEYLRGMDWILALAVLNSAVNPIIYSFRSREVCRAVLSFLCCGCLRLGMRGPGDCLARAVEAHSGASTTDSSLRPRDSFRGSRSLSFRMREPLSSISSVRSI
Lmaj promast: inhibitors of Leishmania major promastigote growth; Leishmania major promastigotes, resazurin fluorescence viability; inhibition, % at 10 µM; actives 9% (n = 200,000); in the data active = inhibition above about 50%;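 note: promastigotes grown with compound for 44 hours at 28 °C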
S1P3 antag: blocks the human S1P3 receptor; Q99500; CHO S1P3 NFAT-BLA reporter, FRET fluorescence, antagonist mode; inhibition, % at 4.98 µM; actives 0.27% (n = 170,000);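 active = inhibition above the plate cutoff, the mean inhibition of test wells on that plate plus 3 SD, cut at about 28% in these data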;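 note: cells challenged with S1P at its EC80 of 0.8 µM; blue over green emission ratio from cleaved BLA substrate after 4 h stimulation; 0% = S1P-stimulated wells and 100% = unstimulated DMSO-only wells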
S1P4 ag: human S1P4 receptor agonism; actives 0.35% (n = 220,000); S1P4-expressing cell line, agonist reporter assay; O95977; activation, % at 4.98 µM; in the data active = activation above about 11%;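 note: 0% = DMSO vehicle and 100% = reference agonist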
An asterisk follows results filed as active.

Screening c1ccc(COc2ccc(OCCCCN3CCCCC3)cc2)cc1 returned MDM2 E3 inh 1, S1P4 antagonist 4, Lmaj promast 100* and S1P4 ag 0.
Screening CCOc1cccc(-c2nn(-c3ccccc3)cc2/C=C(/C#N)C(=O)NCCCn2ccnc2)c1 returned MDM2 E3 inh -4, S1P4 antagonist -10, Lmaj promast 100*, S1P3 antag 2 and S1P4 ag 0.
For Cn1nnc(NCc2cc(Br)ccc2OCc2cccs2)n1 the results were MDM2 E3 inh -6, S1P4 antagonist -27, Lmaj promast 89*, S1P3 antag 6 and S1P4 ag 0.
`O=c1c(Cl)c(NCc2ccccc2Cl)cnn1C12CC3CC(CC(C3)C1)C2` gave MDM2 E3 inh 2, S1P4 antagonist -10, Lmaj promast 84*, S1P3 antag -19 and S1P4 ag 3.
Screening Cc1c(C(=O)Nc2ccncc2)sc2nc(-c3ccccc3)cn12 returned MDM2 E3 inh -5, S1P4 antagonist -8, Lmaj promast 76*, S1P3 antag 13 and S1P4 ag -1.
For N#CC(C#N)=C1C=CC=CN1/C(=C\c1ccco1)C(=O)c1ccc(-c2ccccc2)cc1 the results were MDM2 E3 inh 11, S1P4 antagonist 69*, Lmaj promast 100*, S1P3 antag -29 and S1P4 ag -3.
Cn1c(C(=O)O)cc2c(=O)n3ccccc3nc21 was read as S1P4 antagonist 0, S1P3 antag 10 and S1P4 ag 4.
Screening CN1CCN(C2=C(Cl)C(=O)N(C3CCCCC3)C2=O)CC1 returned MDM2 E3 inh -12, S1P4 antagonist 0, Lmaj promast 95*, S1P3 antag -83 and S1P4 ag 0.
For Cc1cc(C)n(-c2ccc(C(=O)OCC(=O)Nc3ccccc3[N+](=O)[O-])cc2)n1 the results were MDM2 E3 inh -7, S1P4 antagonist -11, Lmaj promast -4, S1P3 antag -2 and S1P4 ag 1.
Screening Cc1ccc(/C=N/N(Cc2ccccc2)c2ccccc2)o1 returned MDM2 E3 inh -1, S1P4 antagonist -2, Lmaj promast 2, S1P3 antag 5 and S1P4 ag 4.
`O=C(/C=C/c1ccccc1[N+](=O)[O-])NCc1ccncc1` gave MDM2 E3 inh -9, S1P4 antagonist -4, Lmaj promast 1, S1P3 antag -10 and S1P4 ag 0.
For Cc1ccc(OCC(=O)N/N=C/c2ccc([N+](=O)[O-])o2)cc1 the results were MDM2 E3 inh -6, S1P4 antagonist -17, Lmaj promast 100* and S1P4 ag 0.
Screening CC(=O)C(=Nc1ccccc1Cl)NNc1ccc(Cl)cc1 returned MDM2 E3 inh -7, S1P4 antagonist 13, Lmaj promast 93* and S1P4 ag 3.
CC[n+]1c(/C=C2/C=C(C)CC(C)(C)C2)sc2ccc(OC)cc21 was read as MDM2 E3 inh -14, S1P4 antagonist 10, Lmaj promast 100* and S1P4 ag 0.
`C=CCn1c(SCC(=O)NCCOC)nnc1-c1cc2c(s1)CCC(CC)C2` (stereo not given) gave MDM2 E3 inh -9, S1P4 antagonist -20, Lmaj promast -2, S1P3 antag -5 and S1P4 ag 0.
For Cc1csc(NC(=O)CSc2nnc(Cn3c(=O)sc4ccccc43)n2-c2ccccc2)n1 the results were MDM2 E3 inh -8, S1P4 antagonist 9, Lmaj promast 14, S1P3 antag -6 and S1P4 ag -1.
Cc1nnc(SC(C)C(=O)Nc2c(C)n(C)n(-c3ccccc3)c2=O)n1N (stereo not given) was read as MDM2 E3 inh 3, S1P4 antagonist -19, Lmaj promast 1, S1P3 antag 0 and S1P4 ag 0.
Cc1ccccc1NC(=S)NC1(C)CCS(=O)(=O)C1 (stereo not given) was read as MDM2 E3 inh -9, S1P4 antagonist -14, Lmaj promast 54*, S1P3 antag -4 and S1P4 ag 1.
COc1ccc(-n2c(SCc3ccc([N+](=O)[O-])cc3)nnc2-c2ccccc2)cc1 was read as MDM2 E3 inh 1, S1P4 antagonist -7, Lmaj promast 15, S1P3 antag -27 and S1P4 ag -1.
